Activity calls are given as the source filed them. The calls are words filed in the database; no cut-off is given here. Bounds are passed on as bounds.

The values below come from ChEMBL document CHEMBL4190286, “Modulating the Serotonin Receptor Spectrum of Pulicatin Natural Products” (J Nat Prod, 2017).

The target in data set [1] is T1, 5-hydroxytryptamine receptor 2B (Homo sapiens, UniProt P41595). The data set is described as follows: Displacement of [3H]-LSD from human 5-HT2B receptor expressed in HEK cells after 90 mins by microbeta scintillation counting analysis. The class given is cell-based. A general note: Loss of bound radioactivity is the signal in a displacement assay; it reports binding, not function.

In data set [2] the target is T2, 5-hydroxytryptamine receptor 2C (Homo sapiens, UniProt P28335).
T2 sequence (P28335 whole entry): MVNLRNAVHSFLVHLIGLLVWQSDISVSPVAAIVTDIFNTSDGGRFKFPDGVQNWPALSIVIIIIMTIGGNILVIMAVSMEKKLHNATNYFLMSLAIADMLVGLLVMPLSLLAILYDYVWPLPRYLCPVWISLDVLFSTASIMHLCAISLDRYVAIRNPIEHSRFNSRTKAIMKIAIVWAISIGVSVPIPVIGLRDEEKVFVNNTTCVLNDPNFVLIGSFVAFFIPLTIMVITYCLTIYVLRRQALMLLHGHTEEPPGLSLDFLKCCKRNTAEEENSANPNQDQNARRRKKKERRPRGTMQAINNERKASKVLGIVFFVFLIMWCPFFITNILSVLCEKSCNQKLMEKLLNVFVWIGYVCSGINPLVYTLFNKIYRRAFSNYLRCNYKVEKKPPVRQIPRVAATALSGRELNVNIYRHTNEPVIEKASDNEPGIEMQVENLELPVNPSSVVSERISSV
The data set is described as follows: Displacement of [3H]-Mesulergine from human 5-HT2C receptor expressed in HEKT cells after 90 mins by microbeta scintillation counting analysis. The class given is cell-based.

The target of data set [3] is T1, 5-hydroxytryptamine receptor 2B. The data set is described as follows: Antagonist activity at 5-HT2B receptor (unknown origin) by calcium release assay. In kind it is functional.
The test system of data set [4] is Mus musculus. Nature of the data set: Anticonvulsant activity in mouse assessed as protection against 44 mA current-induced seizure at 100 mg/kg, ip pre-treated 2 to 4 hrs before current challenge by 6 Hz psychomotor seizure test. In kind it is functional, organism-based. In outline:
(§1)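 Mice received compound intraperitoneally at 10, 30 and 100 mg/kg. At 0.25, 0.5, 1, 2 and 4 h after dosing, four mice per time point were challenged with 32 or 44 mA for 3 s through corneal electrodes to elicit a partial psychomotor seizure. Data are the number of mice protected over the number tested at each time.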

Data set [5] concerns Mus musculus. Nature of the data set: Anticonvulsant activity in mouse assessed as protection against maximal electroshock-induced seizure at 100 mg/kg, ip pre-treated 0.25 to 4 hrs before electrical stimulation. The class given is functional, organism-based. In outline: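 Maximal electroshock seizure test in mice, four per condition. Compound was given ip at 10, 30 and 100 mg/kg, and mice were challenged at 0.25, 0.5, 1, 2 and 4 h after treatment. Data are the number protected over the number tested.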

Data set [6] concerns Mus musculus. Nature of the data set: Neurotoxicity in mouse assessed as motor impairment at 100 mg/kg, ip after 0.25 to 4 hrs by rotarod test. The class given is toxicity, organism-based. Particulars: in vivo. An outline of the steps:
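Rotarod, four mice per condition after ip dosing (10, 30 or 100 mg/kg). The rod turns at a fixed 6 rpm, and each mouse is observed for 1 min. Falling off three times within that minute scores as minimal motor impairment. Results are the number impaired over the number tested at 0.25–4 h.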

The subject of data set [7] is Mus musculus. Nature of the data set: Anticonvulsant activity in mouse assessed as protection against 32/44 mA current-induced seizure at 10 to 100 mg/kg, ip pre-treated 0.25 to 4 hrs before current challenge by 6 Hz psychomotor seizure test. The class given is functional, organism-based. In outline:
as §1

The subject of data set [8] is Mus musculus. The data set is described as follows: Antinociceptive activity in mouse assessed as tail withdrawal latency at 100 mg/kg, ip by tail flick assay. In kind it is functional, organism-based. A general note: In hot-plate and tail-flick tests a longer latency is read as antinociception.
The test system of data set [9] is Mus musculus. Nature of the data set: Antinociceptive activity in mouse assessed as increase in pain response latency at 100 mg/kg, ip by hot plate assay. The class given is functional, organism-based. An outline of the steps:
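Mice acclimatized for 10 min, then were placed on a hot plate held at 55 °C inside a clear open-top enclosure. Latency to hindpaw lick, hindpaw flick or jump was timed manually to the nearest 0.1 s.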

In data set [10] the target is T1, 5-hydroxytryptamine receptor 2B. The data set is described as follows: Agonist activity at 5-HT2B receptor (unknown origin) by calcium release assay. The class given is functional.
The target is the same in data set [11]. The data set is described as follows: Ratio of IC50 for antagonist activity at 5-HT2B receptor (unknown origin) by calcium release assay to Ki for displacement of [3H]-LSD from human 5-HT2B receptor expressed in baculovirus infected Sf9 cells. The class given is functional.
Data set [12] deals with T3, 5-hydroxytryptamine receptor 1D (Homo sapiens, UniProt P28221). Nature of the data set: Displacement of [3H]5-CT from human 5-HT1D receptor expressed in HEKT cells after 90 mins by microbeta scintillation counting analysis. The class given is cell-based.
Data set [13] has as its target 5-hydroxytryptamine receptor 1E (Homo sapiens, UniProt P28566). Nature of the data set: Displacement of [3H]5-HT from human 5-HT1E receptor expressed in HEK cells after 90 mins by microbeta scintillation counting analysis. In kind it is cell-based.
Data set [14] deals with T4, 5-hydroxytryptamine receptor 2A (Homo sapiens, UniProt P28223). Nature of the data set: Displacement of [3H]Ketanserin from 5-HT2A (unknown origin) receptor after 90 mins by microbeta scintillation counting analysis.
The target of data set [15] is T5, 5-hydroxytryptamine receptor 3A (Homo sapiens, UniProt P46098).
T5 sequence (P46098 whole entry): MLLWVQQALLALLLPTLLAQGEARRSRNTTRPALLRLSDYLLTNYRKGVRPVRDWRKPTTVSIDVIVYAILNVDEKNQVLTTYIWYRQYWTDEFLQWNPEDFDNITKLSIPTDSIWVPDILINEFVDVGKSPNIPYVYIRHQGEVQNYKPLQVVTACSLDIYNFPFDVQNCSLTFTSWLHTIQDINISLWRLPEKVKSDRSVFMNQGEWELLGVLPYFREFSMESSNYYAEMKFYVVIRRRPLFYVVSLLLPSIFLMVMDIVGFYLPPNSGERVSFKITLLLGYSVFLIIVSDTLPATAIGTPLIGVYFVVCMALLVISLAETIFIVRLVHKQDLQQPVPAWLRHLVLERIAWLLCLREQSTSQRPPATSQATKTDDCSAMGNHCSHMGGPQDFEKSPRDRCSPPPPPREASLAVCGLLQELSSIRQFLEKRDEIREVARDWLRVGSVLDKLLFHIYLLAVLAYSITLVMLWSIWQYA
Nature of the data set: Displacement of [3H]-GR65630 from human 5-HT3 receptor expressed in HEKT cells after 90 mins by microbeta scintillation counting analysis. The class given is cell-based.

Data set [16] has as its target 5-hydroxytryptamine receptor 5A (Homo sapiens, UniProt P47898). The data set is described as follows: Displacement of [3H]-LSD from human 5-HT5A receptor expressed in Flp-In CHO cells after 90 mins by microbeta scintillation counting analysis. In kind it is cell-based.
Data set [17] deals with 5-hydroxytryptamine receptor 6 (Homo sapiens, UniProt P50406). Nature of the data set: Displacement of [3H]-LSD from human 5-HT6 receptor expressed in HEK cells after 90 mins by microbeta scintillation counting analysis. The class given is cell-based.
Data set [18] has as its target T6, 5-hydroxytryptamine receptor 7 (Homo sapiens, UniProt P34969). The data set is described as follows: Displacement of [3H]-LSD from human 5-HT7A receptor expressed in HEK cells after 90 mins by microbeta scintillation counting analysis. The class given is cell-based.
Data set [19] addresses T4, 5-hydroxytryptamine receptor 2A. The data set is described as follows: Antagonist activity at 5-HT2A receptor (unknown origin) by calcium release assay. In kind it is functional.
The target of data set [20] is T2, 5-hydroxytryptamine receptor 2C. The data set is described as follows: Antagonist activity at 5-HT2C receptor (unknown origin) by calcium release assay. The class given is functional.
The target of data set [21] is T6, 5-hydroxytryptamine receptor 7. The data set is described as follows: Antagonist activity at 5-HT7A receptor (unknown origin) by Tango assay.
Data set [22] addresses T7, 5-hydroxytryptamine receptor 1A (Homo sapiens, UniProt P08908).
T7 sequence (P08908 whole entry): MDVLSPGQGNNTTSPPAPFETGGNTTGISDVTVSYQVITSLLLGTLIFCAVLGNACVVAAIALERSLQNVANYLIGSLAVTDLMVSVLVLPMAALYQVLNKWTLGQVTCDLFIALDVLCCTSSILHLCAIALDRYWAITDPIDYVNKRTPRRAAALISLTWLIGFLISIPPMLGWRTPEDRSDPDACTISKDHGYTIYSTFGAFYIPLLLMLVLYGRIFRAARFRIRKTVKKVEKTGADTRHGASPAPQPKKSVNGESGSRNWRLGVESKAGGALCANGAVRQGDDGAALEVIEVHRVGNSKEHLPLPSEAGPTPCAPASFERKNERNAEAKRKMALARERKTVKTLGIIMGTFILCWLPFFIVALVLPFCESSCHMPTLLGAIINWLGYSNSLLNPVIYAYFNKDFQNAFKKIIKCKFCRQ
Nature of the data set: Antagonist activity at 5-HT1A receptor (unknown origin) by Tango assay. In kind it is functional.

Data set [23] concerns the target T3, 5-hydroxytryptamine receptor 1D. The data set is described as follows: Antagonist activity at 5-HT1D receptor (unknown origin) by Tango assay. The class given is functional.
The target in data set [24] is T8, 5-hydroxytryptamine receptor 1B (Homo sapiens, UniProt P28222). The data set is described as follows: Displacement of [3H]5-CT from human 5-HT1B receptor expressed in HEK cells after 90 mins by microbeta scintillation counting analysis. In kind it is cell-based.
Data set [25] deals with T8, 5-hydroxytryptamine receptor 1B. The data set is described as follows: Antagonist activity at 5-HT1B receptor (unknown origin) by Tango assay. The class given is functional.
The target in data set [26] is 5-hydroxytryptamine receptor 4 (Homo sapiens, UniProt Q13639). The data set is described as follows: Antagonist activity at 5-HT4 receptor (unknown origin) by Tango assay. The class given is functional.
Data set [27] addresses T8, 5-hydroxytryptamine receptor 1B. Nature of the data set: Partial agonist activity at 5-HT1B receptor (unknown origin) by Tango assay. The class given is functional.
Data set [28] shares this target. Nature of the data set: Agonist activity at 5-HT1B receptor (unknown origin) at 2 uM by Tango assay. In kind it is functional.

5-hydroxytryptamine receptor 5A, sequence (P47898 whole entry): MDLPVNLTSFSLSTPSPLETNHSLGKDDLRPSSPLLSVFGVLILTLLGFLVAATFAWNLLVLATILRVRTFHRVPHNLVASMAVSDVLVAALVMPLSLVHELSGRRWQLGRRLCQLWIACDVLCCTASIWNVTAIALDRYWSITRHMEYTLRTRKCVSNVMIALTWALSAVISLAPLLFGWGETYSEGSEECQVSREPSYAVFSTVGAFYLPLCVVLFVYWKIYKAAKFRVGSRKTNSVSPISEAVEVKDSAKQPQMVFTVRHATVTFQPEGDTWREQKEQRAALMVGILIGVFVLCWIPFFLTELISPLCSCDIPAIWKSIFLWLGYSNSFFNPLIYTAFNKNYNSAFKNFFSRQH
T4 sequence (P28223 whole entry): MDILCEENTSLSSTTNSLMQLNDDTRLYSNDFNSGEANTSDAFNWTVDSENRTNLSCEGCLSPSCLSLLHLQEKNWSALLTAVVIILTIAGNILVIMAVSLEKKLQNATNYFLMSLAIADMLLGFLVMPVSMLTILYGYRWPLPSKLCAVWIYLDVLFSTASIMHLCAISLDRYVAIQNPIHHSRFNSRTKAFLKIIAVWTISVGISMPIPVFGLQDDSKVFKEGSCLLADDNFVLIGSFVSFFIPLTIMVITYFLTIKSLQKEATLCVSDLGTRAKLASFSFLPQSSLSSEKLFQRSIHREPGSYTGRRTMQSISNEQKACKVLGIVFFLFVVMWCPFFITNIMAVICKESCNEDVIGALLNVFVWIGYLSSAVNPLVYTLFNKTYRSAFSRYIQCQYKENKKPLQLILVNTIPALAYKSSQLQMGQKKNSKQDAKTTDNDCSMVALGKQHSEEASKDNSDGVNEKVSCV
5-hydroxytryptamine receptor 6, sequence (P50406 whole entry): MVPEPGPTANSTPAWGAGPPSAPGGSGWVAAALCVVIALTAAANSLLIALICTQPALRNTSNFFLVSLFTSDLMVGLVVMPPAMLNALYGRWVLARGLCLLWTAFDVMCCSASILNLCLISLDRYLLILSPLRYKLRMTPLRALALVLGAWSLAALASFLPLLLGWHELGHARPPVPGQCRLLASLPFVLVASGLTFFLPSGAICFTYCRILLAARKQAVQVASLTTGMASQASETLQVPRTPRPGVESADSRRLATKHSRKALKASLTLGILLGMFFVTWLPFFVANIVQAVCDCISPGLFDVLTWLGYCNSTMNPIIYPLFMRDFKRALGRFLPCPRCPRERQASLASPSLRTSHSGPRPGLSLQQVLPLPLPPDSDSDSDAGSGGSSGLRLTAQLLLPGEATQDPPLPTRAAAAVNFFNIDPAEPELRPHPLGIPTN
T6 sequence (P34969 whole entry): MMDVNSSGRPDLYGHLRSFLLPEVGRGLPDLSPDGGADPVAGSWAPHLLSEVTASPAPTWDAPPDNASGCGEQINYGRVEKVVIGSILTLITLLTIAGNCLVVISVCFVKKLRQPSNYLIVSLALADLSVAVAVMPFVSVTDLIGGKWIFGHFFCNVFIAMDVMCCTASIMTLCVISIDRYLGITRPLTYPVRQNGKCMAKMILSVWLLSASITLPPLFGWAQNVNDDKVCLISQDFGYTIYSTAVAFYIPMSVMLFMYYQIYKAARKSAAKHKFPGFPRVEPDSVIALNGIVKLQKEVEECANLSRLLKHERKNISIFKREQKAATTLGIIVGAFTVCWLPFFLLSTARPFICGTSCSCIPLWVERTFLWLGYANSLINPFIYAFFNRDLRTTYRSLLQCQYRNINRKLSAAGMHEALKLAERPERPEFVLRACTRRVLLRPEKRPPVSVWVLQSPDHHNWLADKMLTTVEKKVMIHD
T3 sequence (P28221 whole entry): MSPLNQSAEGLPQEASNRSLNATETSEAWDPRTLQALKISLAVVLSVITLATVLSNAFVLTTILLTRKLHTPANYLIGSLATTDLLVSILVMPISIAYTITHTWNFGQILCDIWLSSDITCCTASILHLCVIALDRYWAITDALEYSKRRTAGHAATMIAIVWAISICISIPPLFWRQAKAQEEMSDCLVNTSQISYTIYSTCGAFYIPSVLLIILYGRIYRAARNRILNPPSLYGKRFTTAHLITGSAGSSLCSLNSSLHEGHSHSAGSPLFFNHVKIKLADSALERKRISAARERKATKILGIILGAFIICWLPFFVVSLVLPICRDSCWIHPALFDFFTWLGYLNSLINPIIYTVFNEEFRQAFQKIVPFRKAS
5-hydroxytryptamine receptor 1E, sequence (P28566 whole entry): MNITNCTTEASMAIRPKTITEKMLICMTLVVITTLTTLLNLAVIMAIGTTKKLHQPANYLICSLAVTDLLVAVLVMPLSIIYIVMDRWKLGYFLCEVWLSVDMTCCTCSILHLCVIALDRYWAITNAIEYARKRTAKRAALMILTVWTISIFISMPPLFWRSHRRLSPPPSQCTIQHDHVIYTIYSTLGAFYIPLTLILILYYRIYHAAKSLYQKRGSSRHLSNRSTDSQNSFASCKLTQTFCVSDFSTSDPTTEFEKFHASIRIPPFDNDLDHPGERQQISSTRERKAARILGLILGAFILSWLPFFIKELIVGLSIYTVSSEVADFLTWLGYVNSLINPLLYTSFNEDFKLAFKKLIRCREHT
T8 sequence (P28222 whole entry): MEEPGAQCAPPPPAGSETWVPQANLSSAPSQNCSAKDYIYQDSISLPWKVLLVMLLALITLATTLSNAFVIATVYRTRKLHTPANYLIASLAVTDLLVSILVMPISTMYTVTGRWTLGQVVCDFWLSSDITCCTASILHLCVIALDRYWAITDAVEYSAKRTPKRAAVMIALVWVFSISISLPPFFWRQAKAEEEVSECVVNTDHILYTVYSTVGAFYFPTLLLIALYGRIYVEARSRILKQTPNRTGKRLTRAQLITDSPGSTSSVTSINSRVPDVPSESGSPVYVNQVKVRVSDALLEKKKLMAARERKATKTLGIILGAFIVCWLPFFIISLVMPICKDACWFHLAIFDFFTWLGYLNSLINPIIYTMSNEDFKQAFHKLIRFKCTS
T1 sequence (P41595 whole entry): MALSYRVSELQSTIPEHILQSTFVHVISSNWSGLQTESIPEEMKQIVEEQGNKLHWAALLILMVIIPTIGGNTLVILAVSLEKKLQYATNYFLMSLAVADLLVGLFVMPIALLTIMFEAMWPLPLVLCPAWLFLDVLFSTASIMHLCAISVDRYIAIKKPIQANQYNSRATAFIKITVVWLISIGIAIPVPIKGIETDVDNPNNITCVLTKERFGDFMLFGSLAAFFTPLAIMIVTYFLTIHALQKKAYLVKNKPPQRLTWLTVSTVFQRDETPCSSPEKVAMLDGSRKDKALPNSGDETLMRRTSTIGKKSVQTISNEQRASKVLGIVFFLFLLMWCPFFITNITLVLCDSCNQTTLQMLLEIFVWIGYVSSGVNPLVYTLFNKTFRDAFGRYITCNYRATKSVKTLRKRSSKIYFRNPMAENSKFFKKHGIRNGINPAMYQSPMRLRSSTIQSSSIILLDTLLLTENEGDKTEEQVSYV
5-hydroxytryptamine receptor 4, sequence (Q13639 whole entry): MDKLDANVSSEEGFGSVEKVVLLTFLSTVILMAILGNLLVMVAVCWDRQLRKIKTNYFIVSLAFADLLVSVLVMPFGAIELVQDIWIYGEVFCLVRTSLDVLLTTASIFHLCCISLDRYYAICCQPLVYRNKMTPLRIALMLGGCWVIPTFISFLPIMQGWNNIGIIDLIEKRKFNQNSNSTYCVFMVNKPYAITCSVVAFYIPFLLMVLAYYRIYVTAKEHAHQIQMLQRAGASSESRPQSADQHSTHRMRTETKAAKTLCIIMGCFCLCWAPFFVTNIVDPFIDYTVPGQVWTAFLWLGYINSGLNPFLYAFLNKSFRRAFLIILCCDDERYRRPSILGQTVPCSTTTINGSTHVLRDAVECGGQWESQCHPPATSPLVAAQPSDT

In the case of `C[C@@H]1SC(c2ccccc2O)=N[C@H]1CO`, the inhibitory constant (Ki) in data set [1] stood at 130 nM; in [2], 1600 nM. Moreover, the IC50 in [3] is 18000 nM. Further, the outcome (with Mus musculus [4]; with Mus musculus [5]; with Mus musculus [8]; in [10]) was inactive. Besides, the Activity result in the data set with Mus musculus [6] is reported as “Non-Toxic”. Further, the outcome with Mus musculus [7] and in the data set on Mus musculus [9] was Active. In addition, in data set [11], the Ratio fell in the range of 50 to 140.
With `Oc1ccccc1C1=NC(Cc2c[nH]cn2)C(c2ccccc2)S1` (racemic), the Ki in [1] came to 100 nM; in data set [12], 2200 nM; in data set [13] it was 2400 nM; in data set [14], 1100 nM; in data set [2], 770 nM; in data set [15], 860 nM. For the same compound, the Ki in data set [16] was 4700 nM; in [17], 2200 nM; in [18], greater than 10000 nM. The half-maximal inhibitory concentration (IC50) in data set [19] is 13000 nM; in [3], 3800 nM; in [20] it was greater than 10000 nM; in [21], greater than 10000 nM; in data set [22], greater than 10000 nM; in [23] it was greater than 10000 nM.
In the case of `C[C@@H]1SC(c2ccccc2O)=N[C@H]1Cc1c[nH]cn1` (racemic), the Ki in [1] is 47 nM; in data set [12], 2000 nM; in [13], greater than 10000 nM; in data set [14], 1400 nM; in data set [2], 140 nM; in data set [15] it was 240 nM. Besides, the Ki in data set [16] is greater than 10000 nM; in data set [17], 2600 nM; in [18] it was 3600 nM. The figures for the IC50 in data set [3], in data set [20] and in data set [22] were 800 nM, 6800 nM and greater than 10000 nM, respectively.
Turning to `CCCCCCOc1ccc(C2=N[C@@H](CO)[C@H](C)S2)cc1` (relative stereo), the Ki was 4300 nM in data set [1]; greater than 10000 nM in [24]; greater than 10000 nM in [12]; greater than 10000 nM in data set [13]; 3900 nM in data set [14]; 1700 nM in data set [2]. The Ki in data set [15], in [16], in [17] and in data set [18] was greater than 10000 nM throughout. For the same compound, the IC50 in data set [3] is greater than 10000 nM; in data set [22], greater than 10000 nM; in data set [25], 1900 nM; in [26], greater than 10000 nM; in [23], greater than 10000 nM. For the same compound, the EC50 in data set [27] was 180 nM. The inhibition in data set [28] was found to be 100%.

As a reminder, the Ki is the dissociation constant of the complex between target and ligand, obtained from inhibition or displacement. Low readings indicate tighter binding, high ones weaker binding. One may read the IC50 as the concentration at which inhibition is half-maximal. A word on the EC50: it is the concentration that produces a half-maximal response. A word on the inhibition: it is the share of the control response that was lost under treatment. A low value points to a response near the control.
